Results published in PMC9066187 (RSC Advances, 2019).
Read-outs that look alike come from different tables or passages of the source.

How the values were obtained:
[1] = tested on: mixture of tyrosine kinases extracted from HT-29 cell line; assay type: biochemical, human; settings: 10 μM
purified Src kinase = purified Src kinase (Homo sapiens, UniProt P12931); assay: biochemical; settings: for inhibition at 10 µM: read-out: Src kinase inhibition
HCT-116 cells [2] = assay: Annexin V-FITC/PI apoptosis/necrosis assessment, HCT-116; assay type: cell-based, human; settings: 10 μM, 48 h, versus control
Summary of the method: (§1)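 Human colorectal cancer cells were exposed to 10 μM test compound for 48 h, then stained with annexin V-FITC/PI and analysed by flow cytometry to separate apoptotic from necrotic cells. Each population is expressed as a percentage of total events and compared with untreated control. Values are mean ± SD, n = 3.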

HT-29 cells [3] = assay: cells; settings: Homo sapiens, HT-29, 72 h; for viability at 10 µM: read-out: viability drop compared to control cells
[4] = tested on: LS-174T colorectal cancer cells; assay: cells; settings: Homo sapiens, LS174T, 72 h, read-out: viability drop compared to control cells
HCT-116 cells [5] = assay: Cell cycle distribution by DNA cytometry, HCT-116; assay type: cell-based, human; settings: 10 μM, 48 h
HT-29 cells [6] = assay: Cell cycle distribution by DNA cytometry, HT-29; assay type: cell-based, human; settings: 10 μM, 48 h; for cells in S-phase: control 27.3 ± 0.6%; for cell population in G0/G1-phase: control 53.4 ± 2.7%; for cell population in G2/M-phase: control 19.3 ± 1.6%
HT-29 cells [7] = assay: Annexin V-FITC/PI apoptosis/necrosis assessment, HT-29; assay type: cell-based, human; settings: 10 μM, 48 h, versus control
Summary of the method: as §1

HCT-116 cells [8] = assay: Cyto-ID autophagy assessment, HCT-116; assay type: cell-based, human; settings: 10 μM, 48 h
HT-29 cells [9] = assay: Cyto-ID autophagy assessment, HT-29; assay type: cell-based, human; settings: for inhibition at 10 µM: Homo sapiens, HT-29, 48 h, read-out: inhibition of autophagy
HCT-116 cells [10] = settings: 72 h; for viability drop compared to control cells: 100 μM
HCT-116 cells [11] = assay: cells; settings: Homo sapiens, HCT-116, 72 h; for IC50: 72 h; for viability at 10 µM: read-out: viability drop compared to control cells
HT-29 cells [12] = settings: 72 h; for viability drop compared to control cells: 100 μM
[13] = tested on: LS-174T colorectal cancer cells; settings: 100 μM; 72 h

purified Src kinase, sequence (P12931 whole entry, looked up): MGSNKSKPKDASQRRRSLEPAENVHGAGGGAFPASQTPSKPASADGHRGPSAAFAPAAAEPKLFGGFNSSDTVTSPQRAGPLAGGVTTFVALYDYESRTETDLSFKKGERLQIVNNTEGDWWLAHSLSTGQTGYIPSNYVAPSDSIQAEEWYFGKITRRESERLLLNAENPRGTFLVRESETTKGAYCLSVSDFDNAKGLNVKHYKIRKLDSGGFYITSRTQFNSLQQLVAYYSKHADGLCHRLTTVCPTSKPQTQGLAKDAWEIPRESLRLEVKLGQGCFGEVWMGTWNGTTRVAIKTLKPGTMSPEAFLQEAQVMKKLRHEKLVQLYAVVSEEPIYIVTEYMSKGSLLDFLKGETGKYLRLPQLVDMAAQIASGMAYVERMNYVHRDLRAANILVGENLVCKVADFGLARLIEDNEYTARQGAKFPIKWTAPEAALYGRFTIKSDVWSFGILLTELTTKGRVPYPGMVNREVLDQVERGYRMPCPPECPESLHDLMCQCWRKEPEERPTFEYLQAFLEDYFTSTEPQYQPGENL

For COc1cc(C)cc(-c2nc(Nc3cc(C(F)(F)F)cc(C(F)(F)F)c3)ncc2-c2ccnc(Cl)c2)c1 [Compound 7], the multi-kinase inhibitory effect [1] was 37.4 ± 3.7%, the “Src kinase inhibitory activity in words (dose-response)” value (“Src kinase inhibitory activity” for short) (purified Src kinase) was “moderate inhibitory activity” and the inhibition at 10 µM (purified Src kinase) was 42.3 ± 10.3%. For the same compound, the “increase of necrotic cell population” value (HCT-116 cells [2]) was 3.4 folds, the IC50 (HT-29 cells [3]) was 9.4 ± 0.5 µM and the viability at 10 µM (HT-29 cells [3]) was greater than 50%. For the same compound, the viability at 100 µM [4] was greater than 50%.

COc1cc(C)cc(-c2nc(Nc3cc(C(F)(F)F)cc(C(F)(F)F)c3)ncc2-c2ccnc(-c3ccccc3)c2)c1 [Compound 8a] was tested, and the multi-kinase inhibitory effect [1] was 23 ± 0.4%, the “Src kinase selectivity index” value (purified Src kinase) was 2.4 and the inhibition at 10 µM (purified Src kinase) was 54 ± 0.6%.

COc1cc(C)cc(-c2nc(Nc3cc(C(F)(F)F)cc(C(F)(F)F)c3)ncc2-c2ccnc(-c3cccnc3)c2)c1 [Compound 8b] was tested, and the multi-kinase inhibitory effect [1] was 26.6 ± 2.4%, the EC50 (purified Src kinase) was 1.3 ± 0.3 µM and the “Src kinase selectivity index” value (purified Src kinase) was 2.9. The inhibition at 10 µM (purified Src kinase) was 77.8 ± 1.3%, the “cells in S-phase” value (HCT-116 cells [5]; control 36.4 ± 4.1%) was 22.8 ± 2.3% and the “cells in G0/G1-phase” value (HCT-116 cells [5]; control 39.5 ± 4.6%) was 50.2 ± 1.0%. The “cells in S-phase” value (HT-29 cells [6]) was 21.0 ± 0.9%, the “cell population in G0/G1-phase” value (HT-29 cells [6]) was 58.8 ± 1.8% and the “increase of apoptotic cell population” value (HCT-116 cells [2]) was 3.8 folds. The “increase of necrotic cell population” value (HCT-116 cells [2]) was 2.9 folds, the “increase of apoptotic cell population” value (HT-29 cells [7]) was 2.5 folds and the “autophagic signal higher than control cells” value (HCT-116 cells [8]) was 54%. For the same compound, the inhibition at 10 µM (HT-29 cells [9]) was 21%, the IC50 (HCT-116 cells [10]) was 32.4 ± 2.8 µM and the “R (resistance fraction)” value (HCT-116 cells [10]) was 3.7 ± 0.9%. It also gave an IC50 (HCT-116 cells [11]) greater than 25 µM, a viability at 10 µM (HCT-116 cells [11]) of 30 to 45% and an IC50 (HT-29 cells [3]) of 11.3 ± 0.5 µM. For the same compound, the viability at 10 µM (HT-29 cells [3]) was 35 to 45%.

In the case of COc1cc(C)cc(-c2nc(Nc3cc(C(F)(F)F)cc(C(F)(F)F)c3)ncc2-c2ccnc(-c3cccc(C(C)=O)c3)c2)c1 [Compound 8c], the viability at 10 µM (HT-29 cells [3]) is reported as 35 to 45%.

For COc1cc(C)cc(-c2nc(Nc3cc(C(F)(F)F)cc(C(F)(F)F)c3)ncc2-c2ccnc(-c3ccc(C#N)cc3)c2)c1 [Compound 8f], the viability at 10 µM (HCT-116 cells [11]) was greater than 50%, the viability at 10 µM (HT-29 cells [3]) was greater than 50% and the viability at 10 µM [4] was greater than 50%. It also gave a viability at 100 µM [4] greater than 50%.

With COc1cc(C)cc(-c2nc(Nc3cc(C(F)(F)F)cc(C(F)(F)F)c3)ncc2-c2ccnc(-c3ccc(N(C)C)cc3)c2)c1 [Compound 8g] the multi-kinase inhibitory effect [1] was 33.1 ± 0.4%, the inhibition at 10 µM (purified Src kinase) was 28.5 ± 1.2% and the viability at 10 µM (HCT-116 cells [11]) was 30 to 45%. For the same compound, the viability at 10 µM (HT-29 cells [3]) was greater than 50% and the viability at 100 µM [4] was greater than 50%.

In the case of COc1cc(C)cc(-c2nc(Nc3cc(C(F)(F)F)cc(C(F)(F)F)c3)ncc2-c2ccnc(-c3ccc(N(c4ccccc4)c4ccccc4)cc3)c2)c1 [Compound 8h], the “viability drop compared to control cells” value (HCT-116 cells [10]) is reported as “failed to show any considerable antiproliferative/cytotoxic effects”, the “viability drop compared to control cells” value (HT-29 cells [12]) is reported as “failed to show any considerable antiproliferative/cytotoxic effects” and the “viability drop compared to control cells” value [13] is reported as “failed to show any considerable antiproliferative/cytotoxic effects”.

In the case of COc1cc(C)cc(-c2nc(Nc3cc(C(F)(F)F)cc(C(F)(F)F)c3)ncc2-c2ccnc(-c3ccc(Oc4ccccc4)cc3)c2)c1 [Compound 8j], the multi-kinase inhibitory effect [1] is reported as 26 ± 0.5%, the “Src kinase selectivity index” value (purified Src kinase) is reported as 2.1 and the inhibition at 10 µM (purified Src kinase) is reported as 54.9 ± 1.6%.

For Cc1cc(O)cc(-c2nc(Nc3cc(C(F)(F)F)cc(C(F)(F)F)c3)ncc2-c2ccnc(-c3ccccc3)c2)c1 [Compound 10a], the multi-kinase inhibitory effect [1] was 24.7 ± 4.6%, the “Src kinase inhibitory activity” value (purified Src kinase) was “completely inactive” and the “cell population in G2/M-phase” value (HT-29 cells [6]) was 24.8 ± 0.4%. For the same compound, the “cells in S-phase” value (HT-29 cells [6]) was 29.8 ± 0.6%, the “cell population in G0/G1-phase” value (HT-29 cells [6]) was 45.4 ± 0.6% and the “increase of apoptotic cell population” value (HCT-116 cells [2]) was 7.5 folds. The “increase of necrotic cell population” value (HCT-116 cells [2]) was 4.0 folds, the inhibition at 10 µM (HT-29 cells [9]) was 24% and the IC50 (HCT-116 cells [11]) was 10.3 ± 0.6 µM. For the same compound, the viability at 10 µM (HCT-116 cells [11]) was 30 to 45%, the IC50 (HT-29 cells [3]) was 9.9 ± 0.3 µM and the viability at 10 µM (HT-29 cells [3]) was greater than 50%.

Cc1cc(O)cc(-c2nc(Nc3cc(C(F)(F)F)cc(C(F)(F)F)c3)ncc2-c2ccnc(-c3cccnc3)c2)c1 [Compound 10b] was tested, and the “Src kinase inhibitory activity” value (purified Src kinase) was “completely inactive”, the “cell population in G2/M-phase” value (HT-29 cells [6]) was 25.1 ± 0.6% and the “cells in S-phase” value (HT-29 cells [6]) was 23.0 ± 0.5%. The “increase of apoptotic cell population” value (HCT-116 cells [2]) was 4.7 folds, the “increase of necrotic cell population” value (HCT-116 cells [2]) was 2.4 folds and the “increase of apoptotic cell population” value (HT-29 cells [7]) was 2.3 folds. For the same compound, the “autophagic signal higher than control cells” value (HCT-116 cells [8]) was 30%, the IC50 (HCT-116 cells [10]) was 25.9 ± 1.3 µM and the “R (resistance fraction)” value (HCT-116 cells [10]) was less than 1%. It also gave an IC50 (HCT-116 cells [11]) greater than 25 µM, a viability at 10 µM (HCT-116 cells [11]) of 30 to 45% and an IC50 (HT-29 cells [3]) of 6.4 ± 0.5 µM. For the same compound, the viability at 10 µM (HT-29 cells [3]) was greater than 50%.

For CC(=O)c1cccc(-c2cc(-c3cnc(Nc4cc(C(F)(F)F)cc(C(F)(F)F)c4)nc3-c3cc(C)cc(O)c3)ccn2)c1 [Compound 10c], the viability at 10 µM (HCT-116 cells [11]) was 30 to 45%, the viability at 10 µM (HT-29 cells [3]) was 35 to 45% and the viability at 10 µM [4] was greater than 50%. The viability at 100 µM [4] was greater than 50%.

In the case of CC(=O)c1ccc(-c2cc(-c3cnc(Nc4cc(C(F)(F)F)cc(C(F)(F)F)c4)nc3-c3cc(C)cc(O)c3)ccn2)cc1 [Compound 10d], the viability at 10 µM (HT-29 cells [3]) is reported as 35 to 45%, the viability at 10 µM [4] is reported as greater than 50% and the viability at 100 µM [4] is reported as greater than 50%.

In the case of Cc1cc(O)cc(-c2nc(Nc3cc(C(F)(F)F)cc(C(F)(F)F)c3)ncc2-c2ccnc(-c3ccc(C#N)cc3)c2)c1 [Compound 10f], the multi-kinase inhibitory effect [1] is reported as 23.9 ± 7.4%, the “Src kinase inhibitory activity” value (purified Src kinase) is reported as “completely inactive” and the “increase of apoptotic cell population” value (HCT-116 cells [2]) is reported as 15.2 folds. For the same compound, the “increase of necrotic cell population” value (HCT-116 cells [2]) was 3.7 folds, the “increase of apoptotic cell population” value (HT-29 cells [7]) was 1.7 folds and the “autophagic signal higher than control cells” value (HCT-116 cells [8]) was 99%. For the same compound, the IC50 (HCT-116 cells [11]) was 9.2 ± 0.8 µM, the viability at 10 µM (HCT-116 cells [11]) was 30 to 45% and the IC50 (HT-29 cells [3]) was 7.2 ± 1.1 µM.

Work on Cc1cc(O)cc(-c2nc(Nc3cc(C(F)(F)F)cc(C(F)(F)F)c3)ncc2-c2ccnc(-c3ccc(N(C)C)cc3)c2)c1 [Compound 10g] yielded a multi-kinase inhibitory effect [1] of 39 ± 0.4%, an EC50 (purified Src kinase) of 3.7 ± 0.7 µM and an inhibition at 10 µM (purified Src kinase) of 51.3 ± 9.8%. The “R (resistance fraction)” value (HCT-116 cells [10]) was 41.6 ± 3.2%, the “R (resistance fraction)” value (HT-29 cells [12]) was 12.9 ± 3.9% and the IC50 (HCT-116 cells [11]) was 9.4 ± 0.9 µM. The viability at 10 µM (HCT-116 cells [11]) was 30 to 45%, the IC50 (HT-29 cells [3]) was 24.2 ± 2.1 µM and the viability at 100 µM [4] was greater than 50%.

With Cc1cc(O)cc(-c2nc(Nc3cc(C(F)(F)F)cc(C(F)(F)F)c3)ncc2-c2ccnc(-c3ccc(N(c4ccccc4)c4ccccc4)cc3)c2)c1 [Compound 10h] the “viability drop compared to control cells” value (HCT-116 cells [10]) was “failed to show any considerable antiproliferative/cytotoxic effects”, the “viability drop compared to control cells” value (HT-29 cells [12]) was “failed to show any considerable antiproliferative/cytotoxic effects” and the “viability drop compared to control cells” value [13] was “failed to show any considerable antiproliferative/cytotoxic effects”.

Work on Cc1cc(O)cc(-c2nc(Nc3cc(C(F)(F)F)cc(C(F)(F)F)c3)ncc2-c2ccnc(-c3ccc(Oc4ccccc4)cc3)c2)c1 [Compound 10j] yielded a multi-kinase inhibitory effect [1] of 30.2 ± 0.4%, a viability at 10 µM (HCT-116 cells [11]) of 30 to 45% and a viability at 10 µM (HT-29 cells [3]) of 35 to 45%. It also gave a viability at 10 µM [4] greater than 50% and a viability at 100 µM [4] greater than 50%.

In the case of CCN(CC)CCCC(C)Nc1ccnc2cc(Cl)ccc12 (stereo not drawn) [chloroquine, reference compound], the “autophagic signal higher than control cells” value (HCT-116 cells [8]) is reported as 65% and the “effect on autophagy in words” value (HT-29 cells [9]; HT-29, 10 μM, 48 h, Cyto-ID) is reported as “induced autophagy”.
